Measured values published in article PMC2849726 (Journal of medicinal chemistry, 2010).
In brackets after ≈: the same amount, converted by molar mass. Entries after “also recorded” stand apart in the source; their conditions may differ.

Columns and labels:
[1] = tested on: SK-BR-3 (estrogen receptor negative, HER2 over-expressing luminal-like breast cancer); assay: Cell growth inhibition assay; type: cell-based, human
Outline: (§1)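 Cells were grown in RPMI-1640 with 10% FBS and antibiotics at 37 °C in 5% CO2. Freshly trypsinized cells were seeded and test compound added from DMSO-diluted stock, then incubated 72 h after attachment. Cells were fixed with 10% TCA and stained 10 min with 0.4% SRB in 1% HOAc. Bound dye was dissolved in 10 mM trizma base and A515 read. ED50 is the concentration giving 50% reduction in net protein increase versus control, averaged over at least three independent determinations.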

[2] = tested on: ZR-75-1 (estrogen receptor positive, HER2 over-expressing luminal-like breast cancer); assay: Cell growth inhibition assay; type: cell-based, human; settings: for IC50: Homo sapiens, ZR-75-1, read-out: IC50 against the ZR-75-1 cell lines
Outline: as §1

[3] = tested on: ER+ and HER2++ breast cancer cells; settings: more selective than TAM; cited from earlier work
[4] = tested on: SK-BR-3 (estrogen receptor negative, HER2 over-expressing luminal-like breast cancer); settings: cited from earlier work
[5] = tested on: human breast cancer cell lines; assay: Cell line panel; type: cell-based; settings: total 29 cell lines, unpublished data
ABL = ABL (Homo sapiens, UniProt P00519); assay: Kinases inhibition assay, ABL; type: biochemical; settings: preliminary, Table 3 in supporting information
MDA-MB-231 xenograft = assay: Antitumor activity in vivo, MDA-MB-231 xenograft; design: species or system SCID mice; settings: 10 mg/kg i.p. qod to end
Outline: (§2)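 Human tumour cells were grown in RPMI 1640 with 10% heat-inactivated FBS, 2 mM glutamine and antibiotics, harvested in log phase and resuspended in PBS at 5 × 10^7 cells/mL. 1 × 10^7 cells were given s.c. in the right flank. Test compound was dosed i.p. at 10 mg/kg qod to end in 4% benzyl alcohol/6% cremophor/90% D5W. Controls were vehicle i.p. qod and paclitaxel 20 mg/kg i.p. q4d × 5. Caliper tumour volume = w²×l/2. %TGD was calculated from mean time to endpoint, with logrank P ≤ 0.05. At least five animals per group.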

AKT1 = AKT1 (Homo sapiens, UniProt P31749); assay: Kinases inhibition assay, AKT1; type: biochemical; settings: preliminary, Table 3 in supporting information
CK2α1 = CK2α1 (Homo sapiens, UniProt P68400); assay: Kinases inhibition assay, CK2α1; type: biochemical; settings: preliminary, Table 3 in supporting information
[6] = tested on: mammary gland side branching; assay: Preliminary in vivo evaluation, mammary gland side branching; settings: BRCA1/p53 and wild-type mice, unpublished data
[7] = tested on: MCF-7 (estrogen receptor positive luminal-like breast cancer); settings: cited from earlier work
PC-3 xenograft = assay: Antitumor activity in vivo, PC-3 xenograft; design: species or system SCID mice; settings: 10 mg/kg i.p. qod to end
Outline: as §2

ZR-75-1 xenograft = assay: Antitumor activity in vivo, ZR-75-1 xenograft; design: species or system SCID mice; settings: 10 mg/kg i.p. qod to end
Outline: as §2

[8] = tested on: MCF-7 (estrogen receptor positive luminal-like breast cancer); assay: Cell growth inhibition assay; type: cell-based, human
Outline: as §1

Chain of CK2α1 (P68400 whole entry): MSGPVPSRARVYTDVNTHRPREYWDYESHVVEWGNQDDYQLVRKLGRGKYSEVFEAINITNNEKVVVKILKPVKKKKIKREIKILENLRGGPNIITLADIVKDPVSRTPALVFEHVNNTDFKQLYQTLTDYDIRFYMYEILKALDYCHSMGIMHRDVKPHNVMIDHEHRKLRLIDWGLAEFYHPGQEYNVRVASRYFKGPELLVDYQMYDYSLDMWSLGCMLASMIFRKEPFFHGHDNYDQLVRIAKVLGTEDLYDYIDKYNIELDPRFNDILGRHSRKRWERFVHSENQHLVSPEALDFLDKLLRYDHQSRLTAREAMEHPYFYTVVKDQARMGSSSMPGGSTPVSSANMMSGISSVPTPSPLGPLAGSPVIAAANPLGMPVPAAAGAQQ
Chain of ABL (P00519 whole entry, species assumed): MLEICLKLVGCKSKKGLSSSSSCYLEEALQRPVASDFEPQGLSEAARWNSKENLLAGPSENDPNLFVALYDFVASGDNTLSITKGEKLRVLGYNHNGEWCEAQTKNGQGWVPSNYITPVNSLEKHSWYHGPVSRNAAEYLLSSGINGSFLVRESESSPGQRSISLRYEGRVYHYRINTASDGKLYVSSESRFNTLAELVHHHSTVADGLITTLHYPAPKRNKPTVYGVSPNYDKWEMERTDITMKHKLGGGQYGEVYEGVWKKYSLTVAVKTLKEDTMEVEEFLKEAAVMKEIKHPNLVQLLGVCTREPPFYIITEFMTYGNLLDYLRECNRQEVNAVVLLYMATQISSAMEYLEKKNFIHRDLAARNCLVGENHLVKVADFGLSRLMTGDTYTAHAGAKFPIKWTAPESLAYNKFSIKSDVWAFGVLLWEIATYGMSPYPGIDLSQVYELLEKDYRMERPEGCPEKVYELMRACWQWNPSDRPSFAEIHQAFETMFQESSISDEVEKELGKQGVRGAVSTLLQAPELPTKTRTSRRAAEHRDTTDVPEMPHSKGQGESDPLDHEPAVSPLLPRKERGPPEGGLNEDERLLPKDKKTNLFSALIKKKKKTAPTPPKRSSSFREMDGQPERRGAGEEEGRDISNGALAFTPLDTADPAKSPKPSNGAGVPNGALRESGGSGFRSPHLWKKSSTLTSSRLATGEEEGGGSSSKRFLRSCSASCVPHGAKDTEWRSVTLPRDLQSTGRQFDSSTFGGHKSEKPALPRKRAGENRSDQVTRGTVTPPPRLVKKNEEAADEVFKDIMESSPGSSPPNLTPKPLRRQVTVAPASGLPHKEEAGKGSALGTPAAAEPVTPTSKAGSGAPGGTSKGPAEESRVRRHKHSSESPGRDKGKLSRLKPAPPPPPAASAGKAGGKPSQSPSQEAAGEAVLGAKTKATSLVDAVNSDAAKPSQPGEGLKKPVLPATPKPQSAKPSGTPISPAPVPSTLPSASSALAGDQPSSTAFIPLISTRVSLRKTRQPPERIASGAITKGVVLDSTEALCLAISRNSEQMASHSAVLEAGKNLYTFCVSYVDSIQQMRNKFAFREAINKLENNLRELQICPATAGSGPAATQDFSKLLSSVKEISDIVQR
Chain of AKT1 (P31749 whole entry, species assumed): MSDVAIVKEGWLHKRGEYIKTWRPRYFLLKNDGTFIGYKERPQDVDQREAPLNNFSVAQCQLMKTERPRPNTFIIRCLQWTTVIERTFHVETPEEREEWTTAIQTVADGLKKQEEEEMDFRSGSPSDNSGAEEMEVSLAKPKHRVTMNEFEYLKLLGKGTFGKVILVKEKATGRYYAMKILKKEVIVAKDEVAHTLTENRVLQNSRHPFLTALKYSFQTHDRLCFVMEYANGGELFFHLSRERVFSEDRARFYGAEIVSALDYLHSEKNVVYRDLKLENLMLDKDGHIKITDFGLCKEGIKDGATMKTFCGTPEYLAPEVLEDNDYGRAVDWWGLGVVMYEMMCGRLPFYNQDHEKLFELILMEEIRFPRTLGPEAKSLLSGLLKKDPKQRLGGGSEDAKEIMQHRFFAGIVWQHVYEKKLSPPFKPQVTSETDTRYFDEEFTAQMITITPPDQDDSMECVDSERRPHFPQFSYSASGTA

For `Cc1ccc2c(=O)oc3c4ccccc4ccc3c2c1` [Compound 58, 9-Methyl-6H-dibenzo[c,h]chromen-6-one], the “anti-breast cancer activity (in words)” value ([1]; only SK-BR-3 tested) was “inactive”.

For `Cc1coc2c1c(=O)oc1c3cccc(C(C)Br)c3ccc21` (stereo not drawn) [Compound 24, 6-(1-Bromoethyl)-1-methyl-11H-benzo[h]furo[3,2-c]chromen-11-one], the “potency relative to 1 against SK-BR-3” value [1] was “two- to three-fold more potent than 1” and the “potency relative to 1 against ZR-75-1” value [2] was “two- to three-fold more potent than 1”.

With `COc1cccc2c1ccc1c3occ(C)c3c(=O)oc21` [Compound 21, 6-Methoxy-1-methyl-11H-benzo[h]furo[3,2-c]chromen-11-one] the ZR-75-1/MCF-7 selectivity ratio ([2]; more active against ZR-75-1 than MCF-7) was 23 fold.

With `Cc1coc2c1c(=O)oc1c3cccc(C(C)C)c3ccc21` [Compound 19, 6-Isopropyl-1-methyl-11H-benzo[h]furo[3,2-c]chromen-11-one] the ZR-75-1/SK-BR-3 selectivity ratio [2] was “tenfold” and the IC50 [2] was 0.3 µg/mL (≈ 1.03 µM).

For `Cc1cccc2c1ccc1c3occ(C)c3c(=O)oc21` [Compound 1, Neo-tanshinlactone], the “selectivity relative to TAM” value [3] is given as 20 fold.

For `CCc1cccc2c1ccc1c3occ(C)c3c(=O)oc21` [Compound 2], the “activity relative to 1 against SK-BR-3” value [4] is given as “about twice as active”, the “share of human breast cancer cell lines against which effective” value [5] is given as “approximately 40%” and the “suppression of ABL (in words)” value (ABL) is given as “significantly suppressed”. The “effect on MDA-MB-231 xenograft (in words)” value (MDA-MB-231 xenograft) was “no effect”, the “suppression of AKT1 (in words)” value (AKT1) was “significantly suppressed” and the “suppression of CK2α1 (in words)” value (CK2α1) was “significantly suppressed”. For the same molecule, the “mammary gland side branching (in words)” value [6] was “dramatically reduced”, the “activity relative to 1 against MCF-7” value [7] was “about twice as active” and the “effect on PC-3 xenograft (in words)” value (PC-3 xenograft) was “no effect”. The “ZR-75-1 tumor xenograft growth (in words)” value (ZR-75-1 xenograft) was “potent activity; also recorded: significant reduction in growth”.

For `CCCc1cccc2c1ccc1c3occ(C)c3c(=O)oc21` [Compound 20, 1-Methyl-6-propyl-11H-benzo[h]furo[3,2-c]chromen-11-one], the SK-BR-3/MCF-7 selectivity ratio [1] was “approximately 12 fold”, the ZR-75-1/SK-BR-3 selectivity ratio [2] was “threefold” and the IC50 [2] was 0.2 µg/mL (≈ 0.684 µM).

In the case of `CCc1cccc2c1ccc1c3oc(C)cc3c(=O)oc21` [Compound 51, 6-Ethyl-2-methyl-11H-benzo[h]furo[3,2-c]chromen-11-one], the “activity against MCF-7 (in words)” value [8] is reported as “completely inactive”.
